Measured values taken from ChEMBL document CHEMBL4765263, “Design, synthesis, biological evaluation of 6-(2-amino-1H-benzo[d]imidazole-6-yl)quinazolin-4(3H)-one derivatives as novel anticancer agents with Aurora kinase inhibition” (Eur J Med Chem, 2020).
pIC50: −log10 of the molar value.

Legend:
[1] = Solubility of compound in water; type: physicochemical; conditions: buffer
[2] = tested on: PC-3; assay: Cytotoxicity against human PC-3 cells assessed as reduction in cell viability incubated for 72 hrs by MTT assay; type: functional, cell-based; conditions: PC-3, 72 h
Summary of the method: (§1)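 MTT viability assay. Cells kept in DMEM with 10% FBS at 37 °C and 5% CO2. Seeded at 5×10^3 cells per well and exposed to a range of compound concentrations from 20 mM DMSO stocks. IC50 is the mean of triplicate measurements.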

[3] = tested on: MDA-MB-231; assay: Cytotoxicity against human MDA-MB-231 cells assessed as reduction in cell viability incubated for 72 hrs by MTT assay; type: functional, cell-based; conditions: MDA-MB-231, 72 h; summary of the method: as §1
[4] = tested on: SH-SY5Y; assay: Cytotoxicity against human SH-SY5Y cells assessed as reduction in cell viability incubated for 72 hrs by MTT assay; type: functional, cell-based; summary of the method: as §1

**Q.** For `CN(C)C(=O)Nc1nc2ccc(-c3ccc4ncn(CCN5CCOCC5)c(=O)c4c3)cc2[nH]1`, which solubility [1] is on record?
**A.** Soluble

**Q.** And the pIC50 [2]?
**A.** 5.19

**Q.** And the pIC50 [3]?
**A.** 5.31

**Q.** What about the pIC50 [4] of the same compound?
**A.** 5.41

**Q.** With `CCS(=O)(=O)Nc1nc2ccc(-c3ccc4ncn(CC(=O)N5CCOCC5)c(=O)c4c3)cc2[nH]1` as the compound, how does the pIC50 [2] read?
**A.** < 4.70

**Q.** What about the pIC50 [3] of the same compound?
**A.** < 4.70

**Q.** What about the pIC50 [4] of the same compound?
**A.** < 4.70

**Q.** What does the source list for `CCC(=O)Nc1nc2ccc(-c3ccc4ncn(CC(=O)N5CCOCC5)c(=O)c4c3)cc2[nH]1`?
**A.** pIC50 [2]: < 4.70; pIC50 [3]: < 4.70; pIC50 [4]: < 4.70

**Q.** With `CCS(=O)(=O)Nc1nc2ccc(-c3ccc4ncn(CCN5CCOCC5)c(=O)c4c3)cc2[nH]1` as the compound, how does the pIC50 [2] read?
**A.** < 4.70

**Q.** And the pIC50 [3]?
**A.** < 4.70

**Q.** What about the pIC50 [4] of the same compound?
**A.** < 4.70

**Q.** With `CCCCn1cnc2ccc(-c3ccc4nc(NC(=O)CC)[nH]c4c3)cc2c1=O` as the compound, how does the pIC50 [2] read?
**A.** < 4.70

**Q.** What about the pIC50 [3] of the same compound?
**A.** < 4.70

**Q.** And the pIC50 [4]?
**A.** < 4.70
